# From PubChem BioAssay
# Arr AP2 block: inhibitors of beta-arrestin/AP2 binding, primary screen, biochemical, GPCR trafficking, flow cytometry. beta-arrestin 1 C-terminal peptide binding to AP2 beta2-adaptin appendage (human). FITC-arrestin peptide / GST-AP2 beads; AP2 beta2 appendage carries R879A mutation. inhibition, % at 10 µM. 0.31% of 340,000 active. AID 504490, 2011;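 active = inhibition above a set limit, near 3 SD of compounds lacking own fluorescence, cut at about 54% in these data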;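 also: plate controls were DMSO wells for no effect and 5 µM unlabelled arrestin peptide for full effect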
#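 System: GST-AP2 R879A glutathione beads | Also added: FITC-arrestin peptide, 50 nM | Times: 12 min plus 1 h, RT | Signal: Bead flow cytometry, FITC channel | Buffer or medium: PBS with 0.05% Tween 20 and 0.1% BSA | Read-out basis: Percent drop in bead-associated FITC signal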
# procasp7 counter: procaspase-7 activators, primary screen, counter-screen for procaspase-3 activator project, biochemical, absorbance, HTS, human; Caspase-7 (Homo sapiens), P55210; recombinant procaspase-7, Ac-DEVD-pNA absorbance 405 nm; D23A/D198A/D206A triple mutant, cannot self-cleave; scale: DMSO 0, 5 µM enzyme 100; activation, % at 8.5 µM; AID 463210, 2010; 0.093% of 330,000 active;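 active = percent activation above the screen-wide mean plus 3 SD, cut at about 25% in these data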
# Target sequence (P55210 whole entry D23A/D198A/D206A): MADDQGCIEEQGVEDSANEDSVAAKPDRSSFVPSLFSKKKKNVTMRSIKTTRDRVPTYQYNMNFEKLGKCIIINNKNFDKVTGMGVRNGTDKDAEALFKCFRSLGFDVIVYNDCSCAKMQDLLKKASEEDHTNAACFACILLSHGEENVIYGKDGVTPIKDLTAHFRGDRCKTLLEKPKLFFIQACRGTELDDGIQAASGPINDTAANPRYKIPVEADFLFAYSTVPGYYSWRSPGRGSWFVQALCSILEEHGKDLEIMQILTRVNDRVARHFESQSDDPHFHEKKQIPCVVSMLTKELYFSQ
#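 Material: Procaspase-7 triple mutant (PC-7 D3A) | Quantity: 2 µM procaspase-7 mutant as dispensed | Reagent: DEVD-pNA substrate | Times: 1 h preincubation, 2 h reaction | Technique: 405 nm absorbance of p-nitroaniline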
# proCasp3 act: activators of human procaspase-3 D3A mutant, primary screen, biochemical, absorbance, PC-3 D3A mutant, single concentration | 0.11% of 330,000 active | activation, % at 8.5 µM | recombinant procaspase-3 D3A, Ac-DEVD-pNA absorbance 405 nm | AID 463141, 2010 | Caspase-3 (Homo sapiens), P42574;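 active = activation above the mean of all tested compounds plus 3 SD, cut at about 21% in these data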;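 also: 0% = DMSO alone and 100% = DMSO wells spiked with extra 5 µM PC-3 D3A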
# Target sequence (P42574 whole entry D9A/D28A/D175A): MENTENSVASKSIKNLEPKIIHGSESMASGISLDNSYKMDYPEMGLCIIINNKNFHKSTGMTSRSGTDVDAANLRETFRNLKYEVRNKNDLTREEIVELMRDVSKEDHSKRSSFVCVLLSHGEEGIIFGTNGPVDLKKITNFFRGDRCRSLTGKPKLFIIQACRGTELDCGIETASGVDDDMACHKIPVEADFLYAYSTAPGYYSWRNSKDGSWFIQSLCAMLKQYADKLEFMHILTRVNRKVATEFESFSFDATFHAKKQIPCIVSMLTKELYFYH
#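 Technique: 405 nm absorbance of p-nitroaniline, reads at 0 and 120 min; Test system: Procaspase-3 D3A mutant; Incubation: 1 h enzyme-compound preincubation, then 2 h substrate reaction, 25 °C; Repeats: singlicate, each compound tested once; Benchmarks: low control DMSO wells, high control DMSO plus 5 µM PC-3 D3A.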
# PLC-gamma1 inh: PLC-gamma1 enzyme inhibitors, primary screen, biochemical, fluorescence, purified enzyme; fluorogenic substrate; inhibition, % at 12.2 µM; 0.84% of 370,000 active; AID 720700, 2013; in the data active = inhibition above about 9.5%
# PLC-beta3 inh: human PLC-beta3 inhibitors, primary screen, biochemical, fluorescence; 1-phosphatidylinositol 4,5-bisphosphate phosphodiesterase beta-3 (Homo sapiens), Q01970; Purified PLC-beta3, fluorogenic substrate; inhibition, % at 12.2 µM; 0.18% of 370,000 active; in the data active = inhibition above about 11%;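 also: 0% = median of compound wells on plate and 100% = full blocker control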
# HGIII-sPLA2 inh: human group III sPLA2 inhibitors, primary screen, biochemical, QFRET, BODIPY PC-A2 liposome substrate | AID 743126, 2013 | inhibition, % at 12.2 µM | 0.56% of 370,000 active | Group 3 secretory phospholipase A2 (Homo sapiens), Q9NZ20 | QFRET BODIPY PC-A2 liposome hydrolysis, fluorescence;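 active = inhibition above mean plus 3 SD of compounds lying within the high and low control bounds, cut at about 19% in these data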;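 also: 0% = median of test compound wells and 100% = no enzyme DMSO wells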
# hGIII sPLA2 conf: human group III sPLA2 inhibitors, confirmation, biochemical, QFRET, triplicate. shares compounds with HGIII-sPLA2 inh. recombinant hGIII-sPLA2, BODIPY PC-A2 QFRET fluorescence. inhibition, % at 12.2 µM. 34% of 2,000 active. AID 743280, 2014;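 active = mean inhibition across triplicates above the hit cutoff set in the earlier primary screen, cut at about 19% in these data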;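 also: 0% = enzyme with DMSO and 100% = DMSO wells lacking enzyme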
# 535nm interf: 535nm fluorescence optical interference, confirmation, artefact control for HGIII-sPLA2 inhibitor project, biochemical, QFRET; 8.5% of 2,000 active; AID 743282, 2014; BODIPY FL product fluorescence interference; inhibition, % at 12.2 µM; shares compounds with HGIII-sPLA2 inh;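 active = average inhibition above the solvent-only control mean plus 3 SD, cut at about 6% in these data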;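 also: 0% = DMSO with substrate plus product and 100% = DMSO with substrate alone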
# Starred values were filed as active, the others as inactive; i = inactive; nt = no result shown. This is a sample that favours compounds with a hit; in the whole collection about 1.9% have one here.
SMILES,Arr AP2 block,procasp7 counter,proCasp3 act,PLC-gamma1 inh,PLC-beta3 inh,HGIII-sPLA2 inh,hGIII sPLA2 conf,535nm interf
N#Cc1c(C(F)(F)F)cc(-c2ccco2)nc1SCc1ccccn1,-1,-11,-5,-147,-189,20*,6,-11
C=CCO/N=C(/C)c1ccc(Oc2cnccn2)cc1,-1,-3,10,-1,0,1,nt,nt
Oc1ccccc1/C=N/n1c(COc2ccccc2)n[nH]c1=S,9,-12,-6,-3,-10,24*,16,2
N/C(=N\OC(=O)COc1ccc(Br)cc1)c1ccncc1,-11,11,9,1,-2,20*,-1,-10
O=C(OCCC12CC3CC(CC(C3)C1)C2)c1ccc(NCc2cc(O)ccc2O)cc1,6,nt,nt,0,-3,21*,21*,13*
Cc1ccc(-c2cc(C(=O)NN=Cc3ccc(-c4ccccc4)cc3)[nH]n2)cc1C,nt,nt,nt,3,7,3,nt,nt
CCOC(=O)N1CCN(C(=O)CSc2nc(CC)nc3c2c(=O)n(C)c(=O)n3C)CC1,-8,2,-2,1,-5,21*,-1,-20
COc1ccc2[nH]c3c(c2c1)CCN1C(=O)C(CC(=O)NC(C)(C)C)C[C@H](C(=O)N2CCCCC2)[C@@]31CCc1ccccc1 (stereo not given in full),4,7,-11,3,2,-7,nt,nt
c1ccc(-c2ccc(CNc3nc(-c4ccccn4)nnc3-c3ccccc3)cc2)cc1,nt,nt,nt,2,4,27*,-1,-31
Nn1c(SCc2cccc3ccccc23)nnc1-c1cc(-c2ccc(F)cc2)n[nH]1,nt,nt,nt,1,-1,2,nt,nt
COc1ccc(C(=O)N/N=C/c2ccc(OC)c(COc3ccccc3)c2)cc1,3,-4,2,2,-9,-4,nt,nt
Cc1[nH]c2ccccc2c1/C=N/Nc1ccccn1,nt,nt,nt,-12,-10,6,nt,nt
CC(C)C(=O)Nc1ccc(C(=O)NNC(=S)NC(=O)c2ccccc2[N+](=O)[O-])cc1,-47,1,4,5,0,21*,18,-4
O=C1C(NC(=O)C(F)(F)Br)CCCCN1Cc1cccc(C(F)(F)F)c1 (stereo not given),nt,nt,nt,-2,3,2,nt,nt
CC(C)CNC(=O)COc1ccc2c3c(c(=O)oc2c1)CCC3,-8,2,-4,5,-2,21*,-2,-5
Cc1ccc(/C=N/n2c(COc3ccccc3)n[nH]c2=S)o1,12,-11,-6,-3,-2,20*,25*,3
COCCCNC(=S)N/N=C/c1ccc2c(c1)OCO2,-5,1,7,9,2,24*,12,-3
Cc1ccc(CN2CCc3c(OCc4ccc(F)cc4)cccc3C2=O)cc1,-6,2,0,-5,-4,-12,nt,nt
CSc1nc(Cl)c(Br)c(Nc2c[nH]c(=O)[nH]c2=O)n1,12,nt,nt,1,0,8,nt,nt
CNc1ccccc1C(=O)OCC(=O)N(CCOC)c1c(N)n(CC(C)C)c(=O)[nH]c1=O,-9,4,12,i,i,20*,11,-8
Cc1c(Cl)ccc2sc(NC(=O)CN3C(=O)c4ccccc4C3=O)nc12,-2,1,-3,3,-1,20*,0,-8
c1ccc(N2CCN(c3ccccc3)C2c2cccnc2)cc1,13,-1,8,5,4,24*,4,-12
CC(=O)Nc1cccc2ncccc12,44,2,0,-1,-9,24*,1,-6
N=c1c2ccccc2nnn1-c1cccc(C(F)(F)F)c1,-16,-1,-1,-3,0,-1,nt,nt
CCOC(=O)[C@]12CCCC=C1N(Cc1cccc3ccccc13)C(=O)[C@H](CC(=O)N1CCN(C(=O)C3CC3)CC1)C2,nt,nt,nt,0,4,-14,nt,nt
SMILES,Arr AP2 block,procasp7 counter,proCasp3 act,PLC-gamma1 inh,PLC-beta3 inh,HGIII-sPLA2 inh,hGIII sPLA2 conf,535nm interf
COc1ccc(NC(=O)Cn2nnc(C(=O)NCc3ccccc3)c2N)cc1Cl,5,10,1,-3,7,4,nt,nt
CC1CCCCN1C(=S)NCCc1ccccc1 (stereo not given),5,11,8,5,3,22*,9,-6
CC(=O)c1cnc(N(C)C)s1,10,10,-4,0,4,0,nt,nt
COC(=O)C1=C(C)N(Cc2ccc(C(F)(F)F)cc2)C(=NCc2ccc(OC)cc2)NC1c1ccccc1 (stereo not given),nt,nt,nt,3,-2,21*,-24,-35
Cc1cccc(Nc2nc(NCc3ccco3)nc(N)c2[N+](=O)[O-])c1,-4,-3,-5,-1,-6,-4,nt,nt
C/C(=N\OCc1nc2ccccc2c(=O)n1/N=C/c1cc(C)cc([N+](=O)[O-])c1O)c1ccccc1,-13,-24,-15,-72,-100,22*,33*,8.8*
O=C(CSCc1ccccc1Cl)Nc1ccc(C(=O)O)cc1,15,9,-2,0,-5,3,nt,nt
CCCN1CCN(CCCNC(=O)c2ccc(CS(=O)c3ccccc3C)o2)CC1 (stereo not given),18,9,4,-4,-10,5,nt,nt
COc1ccc(-c2c(C(=O)c3ccccc3)[nH]c(N)c2C(=O)c2ccccc2)cc1OC,nt,nt,nt,3,-7,20*,9,-8
Cc1ccc(-n2[nH]c(C)c(C=Nc3ccc(S(=O)(=O)N4CCOCC4)cc3)c2=O)c(C)c1,nt,-9,-3,1,1,22*,8,-12
COc1ccc(-n2c(SCC(=O)NNC(=S)Nc3ccc(C)cc3)nnc2-c2ccccc2)cc1,nt,nt,nt,0,-1,31*,18,-3
Cc1occc1-c1nnc(SCC(=O)NCc2ccc(Cl)cc2)n1-c1ccccc1,nt,nt,nt,-6,-3,0,nt,nt
CC(NC(=O)/C(C#N)=C/c1ccco1)c1ccccc1 (stereo not given),-5,7,3,6,-4,20*,0,-3
